From ChEMBL document CHEMBL4842360, “Discovery of a Bicyclic Peptidyl Pan-Ras Inhibitor” (J Med Chem, 2021)

Assays:
NCI-H358 [1] = experiment: Antiproliferative activity against human NCI-H358 cells incubated for 96 hrs by MTT assay; type: functional, cell-based
Procedure, shortened: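 H358 cells at 5,000/well, grown overnight, treated with serially diluted peptide (0–40 μM) in 10% FBS medium for 96 h at 37 °C. MTT added for 4 h, formazan solubilized overnight in SDS-HCl, absorbance read at 570 nm.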

NCI-H358 [2] = experiment: Antiproliferative activity against human NCI-H358 cells incubated for 96 hrs by Celltiter-Glo assay; type: functional, cell-based; settings: Homo sapiens, NCI-H358, 96 h; read-out: EC50
GTPase KRas = GTPase KRas (Homo sapiens, UniProt P01116, G12V); experiment: Inhibition of His6-tagged KRas G12V mutant (unknown origin) expressed in Escherichia coli BL21(DE3) cells assessed as reduction in Ras/GST-fused Raf RBD interaction incubated for 1 hr by HTRF assay
Chain of GTPase KRas (P01116 whole entry G12V, the tested form may be a part): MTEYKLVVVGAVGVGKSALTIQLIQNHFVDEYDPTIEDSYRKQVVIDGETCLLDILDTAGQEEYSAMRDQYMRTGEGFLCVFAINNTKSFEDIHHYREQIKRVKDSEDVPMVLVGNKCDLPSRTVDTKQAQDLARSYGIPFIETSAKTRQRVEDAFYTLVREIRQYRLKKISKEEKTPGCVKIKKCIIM

[3] = Homo sapiens, NCI-H358, 96 h, read-out: EC50

Row | Compound | EC50 (NCI-H358 [2]) | IC50 (GTPase KRas; read-out: IC50) | also measured
1 | C[C@@H]1NC(=O)[C@@H](Cc2ccccc2)NC(=O)[C@@H]2CCCCNC(=O)c3cc(cc(c3)C(=O)N[C@H](Cc3ccc4ccccc4c3)C(=O)N[C@@H](CO)C(=O)N[C@@H](CCC(N)=O)C(=O)N[C@H](Cc3ccc4ccccc4c3)C(=O)N[C@@H](c3ccccc3)C(=O)N2)C(=O)NC[C@@H](C(=O)N[C@@H](CCN)CC(=O)N[C@H](CC(N)=O)C(=O)N[C@H](Cc2ccc(O)cc2)C(=O)N[C@@H](C(N)=O)[C@H](C)O)NC(=O)[C@H](CCCNC(=N)N)NC(=O)[C@@H](CCCNC(=N)N)NC1=O | – | – | EC50 (NCI-H358 [1]; nci-h358): Not Active
2 | CC(C)C[C@@H](NC(=O)[C@H](CCC(N)=O)NC(=O)CNC(=O)[C@@H]1CNC(=O)c2cc3cc(c2)C(=O)N[C@H](Cc2ccc4ccccc4c2)C(=O)N[C@@H](CO)C(=O)N[C@@H](CCC(N)=O)C(=O)N[C@H](Cc2ccc4ccccc4c2)C(=O)N[C@@H](c2ccccc2)C(=O)N[C@@H](CCCCNC3=O)C(=O)N[C@H](Cc2ccccc2)C(=O)N[C@@H](C)C(=O)N[C@H](CCCNC(=N)N)C(=O)N[C@@H](CCCNC(=N)N)C(=O)N1)C(=O)N[C@H](CCCNC(=N)N)C(=O)N[C@@H](CCCCN)C(N)=O | – | – | EC50 (NCI-H358 [1]; nci-h358): Not Active
3 | C[C@H](NC(=O)[C@@H]1CNC(=O)c2cc3cc(c2)C(=O)N[C@H](Cc2ccc4ccccc4c2)C(=O)N[C@@H](CO)C(=O)N[C@@H](CCC(N)=O)C(=O)N[C@H](Cc2ccc4ccccc4c2)C(=O)N[C@@H](c2ccccc2)C(=O)N[C@@H](CCCCNC3=O)C(=O)N[C@H](Cc2ccccc2)C(=O)N[C@@H](C)C(=O)N[C@H](CCCNC(=N)N)C(=O)N[C@@H](CCCNC(=N)N)C(=O)N1)C(=O)N[C@H](CCCNC(=N)N)C(=O)N[C@H](Cc1ccccc1)C(=O)N[C@@H](Cc1ccc(F)cc1)C(N)=O | – | – | EC50 (NCI-H358 [1]; [3]): 19 µM
4 | CC(C)[C@@H](NC(=O)C[C@H](CCN)NC(=O)[C@@H]1CNC(=O)c2cc3cc(c2)C(=O)N[C@H](Cc2ccc4ccccc4c2)C(=O)N[C@@H](CO)C(=O)N[C@@H](CCC(N)=O)C(=O)N[C@H](Cc2ccc4ccccc4c2)C(=O)N[C@@H](c2ccccc2)C(=O)N[C@@H](CCCCNC3=O)C(=O)N[C@H](Cc2ccccc2)C(=O)N[C@@H](C)C(=O)N[C@H](CCCNC(=N)N)C(=O)N[C@@H](CCCNC(=N)N)C(=O)N1)C(=O)N[C@H](C)CC(=O)N[C@H](Cc1c[nH]c2ccccc12)C(=O)NCCC(N)=O | – | – | EC50 (NCI-H358 [1]; nci-h358): Not Active
5 | CCCC[C@H](NC(=O)CNC(=O)C[C@H](CCC)NC(=O)[C@@H]1CNC(=O)c2cc3cc(c2)C(=O)N[C@H](Cc2ccc4ccccc4c2)C(=O)N[C@@H](CO)C(=O)N[C@@H](CCC(N)=O)C(=O)N[C@H](Cc2ccc4ccccc4c2)C(=O)N[C@@H](c2ccccc2)C(=O)N[C@@H](CCCCNC3=O)C(=O)N[C@H](Cc2ccccc2)C(=O)N[C@@H](C)C(=O)N[C@H](CCCNC(=N)N)C(=O)N[C@@H](CCCNC(=N)N)C(=O)N1)C(=O)N[C@H](CCCNC(=N)N)C(N)=O | – | – | EC50 (NCI-H358 [1]; [3]): 24 µM
6 | C[C@@H]1NC(=O)[C@@H](Cc2ccccc2)NC(=O)[C@@H]2CCCCNC(=O)c3cc(cc(c3)C(=O)N[C@H](Cc3ccc4ccccc4c3)C(=O)N[C@@H](CO)C(=O)N[C@@H](CC(N)=O)C(=O)N[C@H](Cc3ccc4ccccc4c3)C(=O)N[C@@H](c3ccccc3)C(=O)N2)C(=O)NC[C@@H](C(=O)N[C@@H](CC(N)=O)C(=O)N[C@H](CCCNC(=N)N)C(=O)N[C@@H](Cc2ccccc2)C(=O)N[C@H](C)C(N)=O)NC(=O)[C@H](CCCNC(=N)N)NC(=O)[C@@H](CCCNC(=N)N)NC1=O | 8.4 µM | 0.28 µM | –
7 | C[C@@H]1NC(=O)[C@@H](Cc2ccccc2)NC(=O)[C@@H]2CCCCNC(=O)c3cc(cc(c3)C(=O)N[C@H](Cc3ccc4ccccc4c3)C(=O)N[C@@H](CO)C(=O)N[C@@H](CC(N)=O)C(=O)N[C@H](Cc3ccc4ccccc4c3)C(=O)N[C@@H](c3ccccc3)C(=O)N2)C(=O)NC[C@@H](C(=O)N[C@@H](CC(N)=O)C(=O)N[C@H](CCCNC(=N)N)C(=O)N[C@@H](Cc2cccnc2)C(=O)N[C@H](C)C(N)=O)NC(=O)[C@H](CCCNC(=N)N)NC(=O)[C@@H](CCCNC(=N)N)NC1=O | 6.6 µM | 0.41 µM | –
8 | C[C@@H]1NC(=O)[C@@H](Cc2ccccc2)NC(=O)[C@@H]2CCCCNC(=O)c3cc(cc(c3)C(=O)N[C@H](Cc3ccc4ccccc4c3)C(=O)N[C@@H](CO)C(=O)N[C@@H](CC(N)=O)C(=O)N[C@H](Cc3ccc4ccccc4c3)C(=O)N[C@@H](c3ccccc3)C(=O)N2)C(=O)NC[C@@H](C(=O)N[C@@H](CCN)CC(=O)N[C@H](CCCNC(=N)N)C(=O)N[C@@H](Cc2ccc(F)cc2)C(=O)N[C@H](C)C(=O)N[C@@H](CCCCN)C(N)=O)NC(=O)[C@H](CCCNC(=N)N)NC(=O)[C@@H](CCCNC(=N)N)NC1=O | 7.2 µM | 0.89 µM | –
9 | C[C@@H]1NC(=O)[C@@H](Cc2ccccc2)NC(=O)[C@@H]2CCCCNC(=O)c3cc(cc(c3)C(=O)N[C@H](Cc3ccc4ccccc4c3)C(=O)N[C@@H](CO)C(=O)N[C@@H](CC(N)=O)C(=O)N[C@H](Cc3ccc4ccccc4c3)C(=O)N[C@@H](c3ccccc3)C(=O)N2)C(=O)NC[C@@H](C(=O)N[C@@H](CC(N)=O)C(=O)N[C@H](CCCNC(=N)N)C(=O)N[C@@H](Cc2ccc(F)c(F)c2)C(=O)N[C@H](C)C(N)=O)NC(=O)[C@H](CCCNC(=N)N)NC(=O)[C@@H](CCCNC(=N)N)NC1=O | 4.4 µM | 0.5 µM | –
10 | C[C@@H]1NC(=O)[C@@H](Cc2ccccc2)NC(=O)[C@@H]2CCCCNC(=O)c3cc(cc(c3)C(=O)N[C@H](Cc3ccc4ccccc4c3)C(=O)N[C@@H](CO)C(=O)N[C@@H](CCC(N)=O)C(=O)N[C@H](Cc3ccc4ccccc4c3)C(=O)N[C@@H](c3ccccc3)C(=O)N2)C(=O)NC[C@@H](C(=O)N[C@@H](CCC(=O)O)C(=O)N[C@@H](Cc2cnc[nH]2)C(=O)N2CCC[C@@H]2C(=O)N[C@H](Cc2ccc(O)cc2)C(=O)N[C@@H](CCCCN)C(N)=O)NC(=O)[C@H](CCCNC(=N)N)NC(=O)[C@@H](CCCNC(=N)N)NC1=O | – | – | EC50 (NCI-H358 [1]; nci-h358): Not Active
11 | C[C@@H]1NC(=O)[C@@H](Cc2ccccc2)NC(=O)[C@@H]2CCCCNC(=O)c3cc(cc(c3)C(=O)N[C@H](Cc3ccc4ccccc4c3)C(=O)N[C@@H](CO)C(=O)N[C@@H](CC(N)=O)C(=O)N[C@H](Cc3ccc4ccccc4c3)C(=O)N[C@@H](c3ccccc3)C(=O)N2)C(=O)NC[C@@H](C(=O)N[C@@H](CCN)CC(=O)N[C@H](CCCNC(=N)N)C(=O)N[C@@H](Cc2ccccc2)C(=O)N[C@H](C)C(N)=O)NC(=O)[C@H](CCCNC(=N)N)NC(=O)[C@@H](CCCNC(=N)N)NC1=O | 3.2 µM | 0.51 µM | –
12 | C[C@@H]1NC(=O)[C@@H](Cc2ccccc2)NC(=O)[C@@H]2CCCCNC(=O)c3cc(cc(c3)C(=O)N[C@H](Cc3ccc4ccccc4c3)C(=O)N[C@@H](CO)C(=O)N[C@@H](CCC(N)=O)C(=O)N[C@H](Cc3ccc4ccccc4c3)C(=O)N[C@@H](c3ccccc3)C(=O)N2)C(=O)NC[C@@H](C(=O)N[C@H](CCCCN)C(=O)N[C@@H](Cc2c[nH]cn2)C(=O)N[C@H](Cc2ccc(O)cc2)C(=O)N[C@H](CCC(=O)O)C(N)=O)NC(=O)[C@H](CCCNC(=N)N)NC(=O)[C@@H](CCCNC(=N)N)NC1=O | – | – | IC50 (GTPase KRas): Not Active
13 | C[C@@H]1NC(=O)[C@@H](Cc2ccccc2)NC(=O)[C@@H]2CCCCNC(=O)c3cc(cc(c3)C(=O)N[C@H](Cc3ccc4ccccc4c3)C(=O)N[C@@H](CO)C(=O)N[C@@H](CCC(N)=O)C(=O)N[C@H](Cc3ccc4ccccc4c3)C(=O)N[C@@H](c3ccccc3)C(=O)N2)C(=O)NC[C@@H](C(=O)N2CCC[C@@H]2C(=O)N[C@H](CCCNC(=N)N)C(=O)N[C@H](Cc2ccccc2)C(=O)N[C@H](Cc2ccc(O)cc2)C(N)=O)NC(=O)[C@H](CCCNC(=N)N)NC(=O)[C@@H](CCCNC(=N)N)NC1=O | – | – | IC50 (GTPase KRas): Not Active
14 | CC(C)[C@@H](NC(=O)[C@H](CO)NC(=O)[C@H](CC(=O)O)NC(=O)[C@@H](Cc1ccc(O)cc1)NC(=O)[C@@H]1CNC(=O)c2cc3cc(c2)C(=O)N[C@H](Cc2ccc4ccccc4c2)C(=O)N[C@@H](CO)C(=O)N[C@@H](CCC(N)=O)C(=O)N[C@H](Cc2ccc4ccccc4c2)C(=O)N[C@@H](c2ccccc2)C(=O)N[C@@H](CCCCNC3=O)C(=O)N[C@H](Cc2ccccc2)C(=O)N[C@@H](C)C(=O)N[C@H](CCCNC(=N)N)C(=O)N[C@@H](CCCNC(=N)N)C(=O)N1)C(=O)N[C@@H](CCCCN)C(N)=O | – | – | IC50 (GTPase KRas): Not Active
15 | CC(C)[C@@H](NC(=O)C[C@@H](CC(N)=O)NC(=O)[C@@H]1CNC(=O)c2cc3cc(c2)C(=O)N[C@H](Cc2ccc4ccccc4c2)C(=O)N[C@@H](CO)C(=O)N[C@@H](CCC(N)=O)C(=O)N[C@H](Cc2ccc4ccccc4c2)C(=O)N[C@@H](c2ccccc2)C(=O)N[C@@H](CCCCNC3=O)C(=O)N[C@H](Cc2ccccc2)C(=O)N[C@@H](C)C(=O)N[C@H](CCCNC(=N)N)C(=O)N[C@@H](CCCNC(=N)N)C(=O)N1)C(=O)N[C@H](C)CC(=O)N[C@H](Cc1c[nH]c2ccccc12)C(=O)NCCC(N)=O | – | – | IC50 (GTPase KRas): Not Active

Second part, led by results:

Row | EC50 (NCI-H358 [2]) | IC50 (GTPase KRas; read-out: IC50) | Compound | also measured
16 | 6 µM | 0.7 µM | C[C@@H]1NC(=O)[C@@H](Cc2ccccc2)NC(=O)[C@@H]2CCCCNC(=O)c3cc(cc(c3)C(=O)N[C@H](Cc3ccc4ccccc4c3)C(=O)N[C@@H](CO)C(=O)N[C@@H](CC(N)=O)C(=O)N[C@H](Cc3ccc4ccccc4c3)C(=O)N[C@@H](c3ccccc3)C(=O)N2)C(=O)NC[C@@H](C(=O)N[C@@H](CCN)CC(=O)N[C@H](CCCNC(=N)N)C(=O)N[C@@H](Cc2ccc(F)cc2)C(=O)N[C@H](C)C(N)=O)NC(=O)[C@H](CCCNC(=N)N)NC(=O)[C@@H](CCCNC(=N)N)NC1=O | –
17 | 7.5 µM | 0.23 µM | C[C@@H]1NC(=O)[C@@H](Cc2ccccc2)NC(=O)[C@@H]2CCCCNC(=O)c3cc(cc(c3)C(=O)N[C@H](Cc3ccc4ccccc4c3)C(=O)N[C@@H](CO)C(=O)N[C@@H](CC(N)=O)C(=O)N[C@H](Cc3ccc4ccccc4c3)C(=O)N[C@@H](c3ccccc3)C(=O)N2)C(=O)NC[C@@H](C(=O)N[C@@H](CCC(N)=O)C(=O)N[C@H](CCCNC(=N)N)C(=O)N[C@@H](Cc2ccccc2)C(=O)N[C@H](C)C(N)=O)NC(=O)[C@H](CCCNC(=N)N)NC(=O)[C@@H](CCCNC(=N)N)NC1=O | –
